According to ChEMBL document CHEMBL4673384, “Studying Histone Deacetylase Inhibition and Apoptosis Induction of Psammaplin A Monomers with Modified Thiol Group” (ACS Med Chem Lett, 2021):
Calls of active or inactive are those of the source. No cut-off for these calls is given here.

Assays:
[1] = target: T1, Histone deacetylase 1 (Homo sapiens, UniProt Q13547); assay: Inhibition of recombinant full length C-terminal FLAG/His-tagged human HDAC1 expressed in baculovirus infected Sf9 cells using Boc-Lys(Ac)-AMC as substrate preincubated for 15 mins followed by substrate addition and measured after 60 mins by fluorescence based assay
[2] = system: HL-60; assay: Growth inhibition of human HL-60 cells after 72 hrs by trypan blue dye based assay; assay type: functional; conditions: for GI50: Homo sapiens, HL-60
Procedure, shortened: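 HL-60 leukemia cells were exposed to compound for 72 h. Growth inhibition is reported as IG50 (half the growth inhibition concentration), as means plus SD of three independent experiments.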

[3] = system: MCF7; assay: Antiproliferative activity against human MCF7 cells assessed as cell growth inhibition incubated for 96 hrs by MTT assay; assay type: functional
[4] = Antitumor activity against mouse LL/2 cells inoculated in C57BL/6J mouse assessed as reduction of tumor weight at 25 mg/kg, ip administered for 12 days measured at day 14 (reference value: 0.98 +/- 0.07 g); assay type: functional, Lewis lung carcinoma; conditions: time 12 day
[5] = target: Histone deacetylase 2 (Homo sapiens, UniProt Q92769); assay: Inhibition of recombinant full length C-terminal FLAG-tagged human HDAC2 expressed in baculovirus infected Sf9 cells using Boc-Lys(Ac)-AMC as substrate preincubated for 15 mins followed by substrate addition and measured after 60 mins by fluorescence based assay
[6] = target: Histone deacetylase 3/Nuclear receptor corepressor 2 (HDAC3/NCoR2) (Homo sapiens, UniProt O15379); assay: Inhibition of C-terminal His-tagged recombinant human HDAC3 (1 to 428 residues)/N-terminal GST-tagged recombinant human NCoR2 (395 to 489 residues) co-expressed in baculovirus infected Sf9 cells using Boc-Lys(Ac)-AMC as substrate preincubated for 15 mins followed by substrate addition and measured after 60 mins by fluorescence based assay
[7] = Toxicity in mouse LL/2 cells inoculated C57BL/6J mouse assessed as effect on body weight by measuring initial body weight at 25 mg/kg, ip administered for 12 days measured for every 2 days (reference value: 18.4 +/- 0.4 g); assay type: organism-based; conditions: in vivo, 288 h, time 12 day
[8] = Antiproliferative activity against mouse LL/2 cells assessed as cell growth inhibition incubated for 96 hrs by MTT assay; assay type: functional, Lewis lung carcinoma
[9] = system: A549; assay: Antiproliferative activity against human A549 cells assessed as cell growth inhibition incubated for 96 hrs by MTT assay; assay type: functional
[10] = target: T2, Protein deacetylase HDAC6 (Homo sapiens, UniProt Q9UBN7); assay: Inhibition of recombinant full length C-terminal FLAG-tagged human HDAC6 expressed in baculovirus infected Sf9 cells using Boc-Lys(Ac)-AMC as substrate preincubated for 15 mins followed by substrate addition and measured after 60 mins by fluorescence based assay
T2 sequence (Q9UBN7 whole entry): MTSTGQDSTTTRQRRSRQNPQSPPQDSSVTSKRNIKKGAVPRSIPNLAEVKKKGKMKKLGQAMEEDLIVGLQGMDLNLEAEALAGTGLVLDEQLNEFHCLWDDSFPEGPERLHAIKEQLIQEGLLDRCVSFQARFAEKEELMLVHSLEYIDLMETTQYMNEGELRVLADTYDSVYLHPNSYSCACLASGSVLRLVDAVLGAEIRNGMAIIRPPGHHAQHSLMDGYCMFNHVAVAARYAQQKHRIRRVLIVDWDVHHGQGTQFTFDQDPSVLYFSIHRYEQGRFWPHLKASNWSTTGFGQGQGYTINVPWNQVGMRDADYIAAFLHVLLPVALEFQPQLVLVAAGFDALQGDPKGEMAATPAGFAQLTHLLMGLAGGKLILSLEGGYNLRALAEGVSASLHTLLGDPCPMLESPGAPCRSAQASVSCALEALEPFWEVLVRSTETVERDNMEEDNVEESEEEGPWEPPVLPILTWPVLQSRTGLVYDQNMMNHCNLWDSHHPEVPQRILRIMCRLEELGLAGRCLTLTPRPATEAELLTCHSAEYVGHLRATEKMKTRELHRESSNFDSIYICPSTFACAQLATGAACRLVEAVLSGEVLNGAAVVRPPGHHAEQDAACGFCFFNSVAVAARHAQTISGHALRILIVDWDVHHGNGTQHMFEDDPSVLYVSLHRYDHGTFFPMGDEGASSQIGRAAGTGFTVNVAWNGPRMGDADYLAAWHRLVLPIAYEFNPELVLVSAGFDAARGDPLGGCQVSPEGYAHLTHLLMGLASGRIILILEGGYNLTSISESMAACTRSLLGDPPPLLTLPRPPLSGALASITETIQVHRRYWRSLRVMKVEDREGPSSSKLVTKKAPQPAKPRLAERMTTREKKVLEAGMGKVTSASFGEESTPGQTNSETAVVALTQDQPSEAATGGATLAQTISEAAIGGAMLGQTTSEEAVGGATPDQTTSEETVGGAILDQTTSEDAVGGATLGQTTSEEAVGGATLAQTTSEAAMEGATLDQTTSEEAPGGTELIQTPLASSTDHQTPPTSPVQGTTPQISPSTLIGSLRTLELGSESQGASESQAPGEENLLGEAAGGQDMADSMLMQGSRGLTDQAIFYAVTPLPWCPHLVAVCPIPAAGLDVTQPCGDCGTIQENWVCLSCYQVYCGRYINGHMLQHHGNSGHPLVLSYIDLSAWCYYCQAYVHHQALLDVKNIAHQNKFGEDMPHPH

[11] = Antitumor activity against mouse LL/2 cells inoculated in C57BL/6J mouse assessed as tumor growth inhibition at 25 mg/kg, ip administered for 12 days; assay type: functional, Lewis lung carcinoma; set-up: scale not given: the % may be the effect or the level left; conditions: time 12 day
[12] = Toxicity in mouse LL/2 cells inoculated C57BL/6J mouse assessed as effect on body weight by measuring end body weight at 25 mg/kg, ip administered for 12 days and measured for every 2 days (reference value: 18.1 +/- 0.2 g); assay type: organism-based; conditions: in vivo, 288 h, time 12 day
[13] = system: HCT-116; assay: Antiproliferative activity against human HCT-116 cells assessed as cell growth inhibition incubated for 96 hrs by MTT assay; assay type: functional
[14] = system: HL-60; assay: Induction of apoptosis in human HL60 cells assessed as necrotic cells at 4 uM incubated for 24 hrs by propidium iodide and annexin-V FITC staining based FACS analysis (reference value: 0.5 %); assay type: functional
[15] = system: HL-60; assay: Induction of apoptosis in human HL-60 cells assessed as cleavage of PARP at 0.5 to 8 uM after 24 hrs Western blot analysis; assay type: functional, cell-based; conditions: dose 0.5-8 µM
Procedure, shortened: (§1)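 HL-60 cells were treated for 24 h at the indicated concentrations, then analysed by Western blot. Blots were probed for cleavage of PARP and caspase-3, -8 and -9. Ac-H3, Ac-α-tubulin and β-actin were also detected, with β-actin as the loading reference.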

[16] = system: HL-60; assay: Induction of apoptosis in human HL-60 cells assessed as early apoptotic cells at 4 uM incubated for 24 hrs by propidium iodide and annexin-V FITC staining based FACS analysis (reference value: 2.9 %); assay type: functional
[17] = target: T1, Histone deacetylase 1; assay: Inhibition of HDAC1 in human HL-60 cells assessed as increase in Ac-H3 level at 0.5 to 8 uM incubated for 24 hrs by Western blot analysis; assay type: cell-based; conditions: dose 0.5-8 µM
Procedure, shortened: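 Compound given to HL-60 cells for 24 h at the stated concentrations, then lysed. Acetyl-histone H3 and acetyl-α-tubulin levels were read by Western blot, with total H3, α-tubulin or β-actin as references.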

[18] = system: HL-60; assay: Induction of apoptosis in human HL-60 cells assessed as cleavage of caspase-9 at 0.5 to 8 uM after 24 hrs Western blot analysis; assay type: functional, cell-based; conditions: dose 0.5-8 µM; procedure, shortened: as §1

T1 sequence (Q13547 whole entry): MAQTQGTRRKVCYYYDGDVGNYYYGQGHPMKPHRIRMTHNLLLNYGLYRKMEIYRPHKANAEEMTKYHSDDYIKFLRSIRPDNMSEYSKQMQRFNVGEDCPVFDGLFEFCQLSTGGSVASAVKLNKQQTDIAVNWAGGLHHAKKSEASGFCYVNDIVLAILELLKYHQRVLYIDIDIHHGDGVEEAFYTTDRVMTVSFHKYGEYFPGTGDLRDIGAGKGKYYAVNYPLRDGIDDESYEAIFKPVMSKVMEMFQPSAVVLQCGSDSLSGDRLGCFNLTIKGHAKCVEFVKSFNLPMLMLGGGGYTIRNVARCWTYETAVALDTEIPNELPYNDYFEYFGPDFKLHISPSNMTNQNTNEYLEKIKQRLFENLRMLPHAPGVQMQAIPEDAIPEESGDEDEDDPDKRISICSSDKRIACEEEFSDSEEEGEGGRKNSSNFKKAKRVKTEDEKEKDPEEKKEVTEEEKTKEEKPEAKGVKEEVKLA
Chain of Histone deacetylase 2 (Q92769 whole entry, the tested form may be a part): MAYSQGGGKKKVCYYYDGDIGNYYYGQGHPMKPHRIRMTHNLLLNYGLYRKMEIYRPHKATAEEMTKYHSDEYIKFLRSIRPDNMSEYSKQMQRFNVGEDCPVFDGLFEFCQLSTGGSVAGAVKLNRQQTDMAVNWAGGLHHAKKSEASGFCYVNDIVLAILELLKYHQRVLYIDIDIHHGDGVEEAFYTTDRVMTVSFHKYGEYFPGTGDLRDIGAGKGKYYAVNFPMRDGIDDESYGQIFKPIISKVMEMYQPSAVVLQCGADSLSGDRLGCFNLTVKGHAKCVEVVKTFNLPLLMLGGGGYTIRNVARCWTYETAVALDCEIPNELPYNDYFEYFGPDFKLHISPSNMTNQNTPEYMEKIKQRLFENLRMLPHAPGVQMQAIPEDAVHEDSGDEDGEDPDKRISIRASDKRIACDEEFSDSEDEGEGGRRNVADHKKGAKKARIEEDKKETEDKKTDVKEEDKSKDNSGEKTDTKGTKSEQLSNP
Chain of Histone deacetylase 3/Nuclear receptor corepressor 2 (HDAC3/NCoR2) (O15379 whole entry, the tested form may be a part): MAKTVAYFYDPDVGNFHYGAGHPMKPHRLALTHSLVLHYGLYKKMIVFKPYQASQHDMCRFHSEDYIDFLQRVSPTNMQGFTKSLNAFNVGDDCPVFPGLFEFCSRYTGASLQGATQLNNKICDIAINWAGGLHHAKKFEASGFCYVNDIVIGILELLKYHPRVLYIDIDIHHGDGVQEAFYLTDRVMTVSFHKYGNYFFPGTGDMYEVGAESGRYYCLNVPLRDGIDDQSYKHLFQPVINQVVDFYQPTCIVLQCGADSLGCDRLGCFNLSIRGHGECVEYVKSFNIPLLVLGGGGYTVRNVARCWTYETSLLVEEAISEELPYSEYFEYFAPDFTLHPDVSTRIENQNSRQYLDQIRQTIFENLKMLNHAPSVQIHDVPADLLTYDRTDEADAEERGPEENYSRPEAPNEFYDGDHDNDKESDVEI
Chain of Histone deacetylase 3/Nuclear receptor corepressor 2 (HDAC3/NCoR2) (Q9Y618 whole entry, further chain, the tested form may be a part): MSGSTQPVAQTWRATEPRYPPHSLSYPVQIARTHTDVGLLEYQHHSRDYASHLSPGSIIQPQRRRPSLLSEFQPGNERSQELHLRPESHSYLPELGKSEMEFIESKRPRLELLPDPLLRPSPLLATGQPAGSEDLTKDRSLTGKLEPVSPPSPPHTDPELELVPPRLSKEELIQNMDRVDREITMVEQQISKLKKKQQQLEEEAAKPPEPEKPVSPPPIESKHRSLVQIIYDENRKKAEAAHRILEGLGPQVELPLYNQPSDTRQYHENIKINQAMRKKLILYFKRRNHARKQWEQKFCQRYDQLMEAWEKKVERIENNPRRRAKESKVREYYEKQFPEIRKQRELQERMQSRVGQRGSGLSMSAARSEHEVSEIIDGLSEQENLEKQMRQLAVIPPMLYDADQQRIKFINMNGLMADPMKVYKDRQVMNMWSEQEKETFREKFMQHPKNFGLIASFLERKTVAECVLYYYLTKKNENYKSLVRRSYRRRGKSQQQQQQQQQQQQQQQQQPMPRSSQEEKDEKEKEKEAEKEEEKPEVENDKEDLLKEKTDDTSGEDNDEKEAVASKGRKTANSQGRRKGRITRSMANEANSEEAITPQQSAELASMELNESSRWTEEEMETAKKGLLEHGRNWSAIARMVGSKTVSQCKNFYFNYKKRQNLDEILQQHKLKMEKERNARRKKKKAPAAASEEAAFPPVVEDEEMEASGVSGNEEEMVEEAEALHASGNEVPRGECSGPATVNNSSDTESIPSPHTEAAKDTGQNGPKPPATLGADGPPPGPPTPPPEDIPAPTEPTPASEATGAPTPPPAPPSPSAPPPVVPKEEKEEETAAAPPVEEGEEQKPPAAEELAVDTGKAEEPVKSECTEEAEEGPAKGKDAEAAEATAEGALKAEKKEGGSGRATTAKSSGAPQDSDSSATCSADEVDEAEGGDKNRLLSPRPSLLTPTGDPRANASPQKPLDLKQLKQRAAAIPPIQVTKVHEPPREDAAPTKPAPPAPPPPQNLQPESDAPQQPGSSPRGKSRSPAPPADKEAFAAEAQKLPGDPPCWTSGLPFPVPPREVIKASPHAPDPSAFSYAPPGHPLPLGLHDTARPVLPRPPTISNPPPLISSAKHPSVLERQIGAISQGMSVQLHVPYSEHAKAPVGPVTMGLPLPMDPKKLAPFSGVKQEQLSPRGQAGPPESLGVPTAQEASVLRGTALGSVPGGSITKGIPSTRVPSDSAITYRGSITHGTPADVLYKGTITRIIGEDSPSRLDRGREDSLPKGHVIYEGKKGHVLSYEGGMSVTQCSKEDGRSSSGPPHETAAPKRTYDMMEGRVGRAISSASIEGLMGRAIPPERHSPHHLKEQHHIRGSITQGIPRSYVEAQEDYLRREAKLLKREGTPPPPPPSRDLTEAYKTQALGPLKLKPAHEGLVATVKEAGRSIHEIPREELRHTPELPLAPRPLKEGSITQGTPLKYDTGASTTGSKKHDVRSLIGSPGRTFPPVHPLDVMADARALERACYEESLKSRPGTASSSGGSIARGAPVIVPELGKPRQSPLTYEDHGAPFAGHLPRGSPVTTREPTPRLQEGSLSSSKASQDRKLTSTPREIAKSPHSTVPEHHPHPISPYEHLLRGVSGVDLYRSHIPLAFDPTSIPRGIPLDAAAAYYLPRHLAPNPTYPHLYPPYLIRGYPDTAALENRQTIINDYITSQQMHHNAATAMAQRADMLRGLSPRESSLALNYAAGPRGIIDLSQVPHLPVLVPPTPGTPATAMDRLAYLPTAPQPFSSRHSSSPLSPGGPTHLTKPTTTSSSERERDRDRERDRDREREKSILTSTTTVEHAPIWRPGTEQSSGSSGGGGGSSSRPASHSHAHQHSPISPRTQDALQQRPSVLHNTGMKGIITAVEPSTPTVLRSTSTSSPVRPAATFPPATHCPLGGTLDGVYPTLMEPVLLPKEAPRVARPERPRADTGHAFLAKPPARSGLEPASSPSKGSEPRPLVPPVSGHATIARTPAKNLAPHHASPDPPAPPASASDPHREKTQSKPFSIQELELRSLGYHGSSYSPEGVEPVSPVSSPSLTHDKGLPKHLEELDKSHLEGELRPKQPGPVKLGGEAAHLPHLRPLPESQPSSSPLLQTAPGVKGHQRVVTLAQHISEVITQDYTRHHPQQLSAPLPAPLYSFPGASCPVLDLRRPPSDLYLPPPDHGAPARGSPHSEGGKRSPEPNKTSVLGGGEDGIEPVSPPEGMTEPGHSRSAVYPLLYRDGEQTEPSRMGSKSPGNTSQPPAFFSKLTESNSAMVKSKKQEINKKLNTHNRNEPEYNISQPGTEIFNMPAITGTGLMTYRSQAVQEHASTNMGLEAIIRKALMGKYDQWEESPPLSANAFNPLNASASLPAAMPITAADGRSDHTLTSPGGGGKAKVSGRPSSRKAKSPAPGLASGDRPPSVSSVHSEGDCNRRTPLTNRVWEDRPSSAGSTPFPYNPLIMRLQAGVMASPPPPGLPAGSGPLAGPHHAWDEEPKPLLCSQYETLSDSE

| IC50 [1] [nM] | IC50 [5] [nM] | IC50 [6] [nM] | IC50 [10] [nM] | GI50 [2] [nM] | inhibition [17] | SMILES | IG50 [2] [µM] | IG50 [3] [µM] | Activity [4] [g] | Activity [7] [g] | IG50 [8] [µM] | IG50 [9] [µM] | Activity [11] [%] | Activity [12] [g] | IG50 [13] [µM] | Activity [14] [%] | Activity [15] | Activity [16] [%] | Activity [18] |
| --- | --- | --- | --- | --- | --- | --- | --- | --- | --- | --- | --- | --- | --- | --- | --- | --- | --- | --- | --- |
| 18 | 33 | 20 | 96 | – | – | O=C(CCNC(=O)/C(Cc1ccc(O)c(Br)c1)=N/O)NO | 0.57 | 1.09 | 0.45 | 18.9 | 5 | 1.1 | 54.68 | 18.4 | 0.9 | – | – | – | – |
| 8 | 33 | 12.4 | 311 | 370 | Active | O=C(NCCSSCCNC(=O)/C(Cc1ccc(O)c(Br)c1)=N/O)/C(Cc1ccc(O)c(Br)c1)=N/O [PSAMMAPLIN A] | – | 4.14 | 0.34 | 18.2 | 2.64 | 2.9 | 66.04 | 18.4 | 2.3 | 3.7 | Active | 3.4 | Active |
| 52 | 210 | 120 | 960 | 680 | Active | O=C(NCCS)/C(Cc1ccc(O)c(Br)c1)=N/O | – | 17 | 0.48 | 18.5 | 3.9 | 10.7 | 55.99 | 18.3 | 5.9 | 0.3 | Active | 1.6 | Active |
